# Reference: ChEMBL document CHEMBL1123206, “5-(Alkylsulfonyl)salicylanilides as potential dental antiplaque agents” (J Med Chem, 1986)
# Activity calls are given as the source filed them. No cut-off for these calls is given here.
# Assays:
# Streptococcus mutans [1] = test: Maximum percentage inhibition against Streptococcus mutans at a concentration of 0.2% w/v; assay type: functional
# Procedure, shortened: (§1)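 Bovine enamel slabs (4 × 8 mm) were autoclaved in PBS pH 7.5, coated with human saliva (1 h, 37 °C), dipped in drug solution at the stated w/v for 2 min, then rinsed. They were incubated 24 h at 37 °C in 1% sucrose-supplemented medium inoculated with the plaque-forming organism. Tooth-adherent, glass-adherent and nonadherent fractions were read by OD540. Water-dipped slabs served as controls. Run in triplicate.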
# Actinomyces viscosus [2] = test: Maximum percentage inhibition against Actinomyces viscosus M-100-2000 at a concentration of 0.2% w/v
# Actinomyces viscosus [3] = test: Compound was tested for it's inhibitory activity against Actinomyces viscosus M100-2000; assay type: functional, organism-based
# Streptococcus mutans [4] = test: The compound was tested for it's inhibitory activity against Streptococcus mutans; assay type: functional, organism-based
# Actinomyces viscosus [5] = test: Minimum inhibitory concentration against Actinomyces viscosus; assay type: functional
# Procedure, shortened: (§2)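 Tube dilution in trypticase soy broth, threefold dilutions from 1000 to 0.1 μg/mL. Stocks were 1 mg/100 μL in EtOH or Me₂SO. The inoculum was 50 μL of 10⁸ cfu/mL log-phase A. viscosus M100-2000, incubated aerobically at 37 °C. MIC was read visually at 24 h.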
# [6] = Dissociation constant of the compound; assay type: physicochemical
# Procedure, shortened: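 Spectroscopic pKa in 0.01 M phosphate buffers without cosolvent, below 10⁻⁴ M. Only pH values giving >60% ionization were used. The analytical wavelength was the longest λmax at pH 12 (260–370 nm). The value is the average of triplicate determinations.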
# Actinomyces viscosus [7] = test: Compound was tested against Actinomyces viscosus; assay type: functional
# [8] = Partition coefficient (logP); assay type: physicochemical; conditions: octanol/water
# Procedure, shortened: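 log P calculated, not measured: 3.27 for salicylanilide plus π of the 4'-substituent plus π of R' (phenolic hydrophobicity substituent constants).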
# [9] = Partition coefficient (logD); assay type: physicochemical; conditions: octanol/water
# Procedure, shortened: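 logD calculated at pH 7.2 as log D = log P + log[1/(1 + 10^(pH−pKa))], using the calculated log P and spectroscopic pKa.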
# Actinomyces viscosus [10] = test: Minimum inhibitory concentration against Actinomyces viscosus M100-2000; NE is Not Effective; assay type: functional, organism-based; procedure, shortened: as §2
# Actinomyces viscosus [11] = test: Maximum percentage inhibition against Actinomyces viscosus 6715-13WT at a concentration of 0.1% w/v; assay type: functional; conditions: in the assay text read “M-100-2000” for “6715-13WT”; procedure, shortened: as §1
# Streptococcus mutans [12] = test: Maximum percentage inhibition against Streptococcus mutans at a concentration of 0.1% w/v; assay type: functional; procedure, shortened: as §1
smiles,measurement,setting,value
O=C(Nc1ccc(Br)cc1)c1cc(Br)cc(Br)c1O [TRIBROMSALAN],inhibition at 0.2 % strength,Streptococcus mutans [1],46%
same,inhibition at 0.2 % strength,Actinomyces viscosus [2],53%
same,IC50,Actinomyces viscosus [3],880 µM
same,IC50,Streptococcus mutans [4],1200 µM
same,MIC,Actinomyces viscosus [5],0.5 µg/mL
CCCCCCCCCCCCS(=O)(=O)c1ccc(O)c(C(=O)Nc2ccc([N+](=O)[O-])cc2)c1,MIC,Actinomyces viscosus [5],0.5 µg/mL
CCCCCCS(=O)(=O)c1ccc(O)c(C(=O)Nc2ccc(Br)cc2)c1,pKa,[6],5.2
same,Log 1/MIC,Actinomyces viscosus [7],4.94
same,logP,[8],5.2
same,logD,[9],3.2
same,MIC,Actinomyces viscosus [5],5 µg/mL
CCCCCCCCCCS(=O)(=O)c1ccc(O)c(C(=O)Nc2ccc([N+](=O)[O-])cc2)c1,inhibition at 0.2 % strength,Streptococcus mutans [1],80%
same,inhibition at 0.2 % strength,Actinomyces viscosus [2],93%
same,IC50,Actinomyces viscosus [3],230 µM
same,IC50,Streptococcus mutans [4],190 µM
same,MIC,Actinomyces viscosus [5],0.5 µg/mL
CCCCS(=O)(=O)c1ccc(O)c(C(=O)Nc2ccc(C(F)(F)F)cc2)c1,pKa,[6],6.2
same,Log 1/MIC,Actinomyces viscosus [7],4.31
same,logP,[8],4.14
same,logD,[9],3.1
same,MIC,Actinomyces viscosus [5],20 µg/mL
CS(=O)(=O)c1ccc(O)c(C(=O)Nc2ccc(Br)cc2)c1,MIC,Actinomyces viscosus [5],≥ 1000 µg/mL
CCCCCCCCCCCCS(=O)(=O)c1ccc(O)c(C(=O)Nc2ccc(OC)cc2)c1,MIC,Actinomyces viscosus [5],1000 µg/mL
CCCCCCCCCCCCCCS(=O)(=O)c1ccc(O)c(C(=O)Nc2ccc([N+](=O)[O-])cc2)c1,MIC,Actinomyces viscosus [5],0.5 µg/mL
CCCCCCS(=O)(=O)c1ccc(O)c(C(=O)Nc2ccc(C(F)(F)F)cc2)c1,pKa,[6],6.2
same,Log 1/MIC,Actinomyces viscosus [7],4.94
same,logP,[8],5.22
same,logD,[9],4.18
same,MIC,Actinomyces viscosus [5],5 µg/mL
CCCCCCCCCCCCCCS(=O)(=O)c1ccc(O)c(C(=O)Nc2ccc(C(F)(F)F)cc2)c1,MIC,Actinomyces viscosus [10],inactive
CCCCCCCCS(=O)(=O)c1ccc(O)c(C(=O)Nc2ccc(C(F)(F)F)cc2)c1,pKa,[6],6.2
same,Log 1/MIC,Actinomyces viscosus [7],5.96
same,logP,[8],6.3
same,logD,[9],5.26
same,MIC,Actinomyces viscosus [5],0.5 µg/mL
CCCCS(=O)(=O)c1ccc(O)c(C(=O)Nc2ccc(Br)cc2)c1,pKa,[6],5.2
same,Log 1/MIC,Actinomyces viscosus [7],4.31
same,logP,[8],4.12
same,logD,[9],2.48
same,MIC,Actinomyces viscosus [5],20 µg/mL
CCCCCCCCCCS(=O)(=O)c1ccc(O)c(C(=O)Nc2ccc(Br)cc2)c1,pKa,[6],5.2
same,Log 1/MIC,Actinomyces viscosus [7],6
same,logP,[8],7.36
same,logD,[9],5.36
same,MIC,Actinomyces viscosus [5],0.5 µg/mL
CCCCCCCCCCCCS(=O)(=O)c1ccc(O)c(C(=O)Nc2ccc(C(F)(F)F)cc2)c1,pKa,[6],6.2
same,Log 1/MIC,Actinomyces viscosus [7],7.01
same,logP,[8],8.46
same,logD,[9],7.42
same,MIC,Actinomyces viscosus [5],0.05 µg/mL
CCCCCCCCCCS(=O)(=O)c1ccc(O)c(C(=O)Nc2ccc(C(F)(F)F)cc2)c1,inhibition at 0.2 % strength,Streptococcus mutans [1],76%
same,inhibition at 0.2 % strength,Actinomyces viscosus [2],95%
same,pKa,[6],6.2
same,IC50,Actinomyces viscosus [3],90 µM
same,Log 1/MIC,Actinomyces viscosus [7],6.69
same,IC50,Streptococcus mutans [4],1900 µM
same,logP,[8],7.38
same,logD,[9],6.34
same,MIC,Actinomyces viscosus [5],0.1 µg/mL
CCCCCCCCCCCCS(=O)(=O)c1ccc(O)c(C(=O)Nc2cccc(C(F)(F)F)c2)c1,MIC,Actinomyces viscosus [5],0.1 µg/mL
CCCCCCCCCCCCS(=O)(=O)c1ccc(O)c(C(=O)Nc2ccc(C#N)cc2)c1,MIC,Actinomyces viscosus [5],1 µg/mL
CS(=O)(=O)c1ccc(O)c(C(=O)Nc2ccc(C(F)(F)F)cc2)c1,pKa,[6],6.2
same,Log 1/MIC,Actinomyces viscosus [7],2.56
same,logP,[8],2.52
same,logD,[9],1.48
same,MIC,Actinomyces viscosus [5],1000 µg/mL
CCCCCCCCS(=O)(=O)c1ccc(O)c(C(=O)Nc2ccc([N+](=O)[O-])cc2)c1,MIC,Actinomyces viscosus [5],1 µg/mL
CCCCCCCCCCCCCCS(=O)(=O)c1ccc(O)c(C(=O)Nc2cccc(C(F)(F)F)c2)c1,MIC,Actinomyces viscosus [10],inactive
CS(=O)(=O)c1ccc(O)c(C(=O)Nc2ccccc2)c1,MIC,Actinomyces viscosus [5],≥ 1000 µg/mL
CCCCCCCCCCS(=O)(=O)c1ccc(O)c(C(=O)Nc2cccc(C(F)(F)F)c2)c1,inhibition at 0.1 % strength,Actinomyces viscosus [11],83%
same,IC50,Actinomyces viscosus [3],680 µM
same,IC50,Streptococcus mutans [4],2300 µM
same,inhibition at 0.1 % strength,Streptococcus mutans [12],47%
same,MIC,Actinomyces viscosus [5],0.5 µg/mL
CCCCCCCCCCCCS(=O)(=O)c1ccc(O)c(C(=O)Nc2ccc(Br)cc2)c1,pKa,[6],5.2
same,Log 1/MIC,Actinomyces viscosus [7],6.02
same,logP,[8],8.44
same,logD,[9],6.49
same,MIC,Actinomyces viscosus [5],0.5 µg/mL
